Results published in ChEMBL document CHEMBL2150978, “Phosphorodiamidates as a promising new phosphate prodrug motif for antiviral drug discovery: application to anti-HCV agents” (J Med Chem, 2011).

Assays:
[1] = Cytotoxicity against human HuH7 cells after 3 days; type: cell-based, Huh-7
In short: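 Huh7 replicon cells seeded at 2 × 10⁴ per well one day before dosing. Four-fold serial dilutions in growth medium, no-drug controls on each plate. Incubated 3 days at 37 °C, 5% CO₂. Viability read by CellTiter-Glo luminescence after 20 min with reagent.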

Hepatitis C virus = assay: Antiviral activity against Hepatitis C virus subtype 1b Con1 infected in human Huh7 cells assessed as inhibition of HCV replicon-encoded Renilla luciferase reporter activity after 72 hrs by HCV replicon assay; type: functional, organism-based, Hepacivirus hominis; conditions: Con1, Huh-7, 72 h
In short: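 Huh7 cells stably carrying a bicistronic subgenomic genotype 1b (Con1) replicon with Renilla luciferase reporter, seeded at 2 × 10⁴ cells/well the day before. Four-fold serial dilutions in growth medium, no-drug controls on each plate; 3 days at 37 °C, 5% CO₂. Luciferase reagent 20 min, then luminescence (RLU) read; EC₅₀ derived.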

SMILES	CC50 at 72 h [1] [µM]	EC50 (Hepatitis C virus) [µM]	EC90 (Hepatitis C virus) [µM]
COc1nc(N)nc2c1ncn2[C@@H]1O[C@H](COP(=O)(N[C@@H](Cc2ccccc2)C(=O)OC2CCCCC2)N[C@@H](Cc2ccccc2)C(=O)OC2CCCCC2)[C@@H](O)[C@@]1(C)O (mixture of isomers)	25	0.5	2
COC(=O)[C@@H](NP(=O)(N[C@@H](C)C(=O)OCC(C)(C)C)OC[C@H]1O[C@@H](n2cnc3c(OC)nc(N)nc32)[C@](C)(O)[C@@H]1O)C(C)C (mixture of isomers)	> 100	0.17	0.69
COc1nc(N)nc2c1ncn2[C@@H]1O[C@H](COP(=O)(N[C@@H](C)C(=O)OCCC(C)(C)C)N[C@@H](C)C(=O)OCCC(C)(C)C)[C@@H](O)[C@@]1(C)O (mixture of isomers)	71	0.02	0.09
CCCCNP(=O)(N[C@@H](C)C(=O)OCC(C)(C)C)OC[C@H]1O[C@@H](n2cnc3c(OC)nc(N)nc32)[C@](C)(O)[C@@H]1O (mixture of isomers)	> 100	0.41	1.5
C[C@@]1(O)[C@H](O)[C@@H](CO)O[C@H]1n1cnc2c(=O)[nH]c(N)nc21 [2'-B-METHYL-GUANOSINE]	> 100	2.2	8.3
COc1nc(N)nc2c1ncn2[C@@H]1O[C@H](COP(=O)(NCC(=O)OCC(C)(C)C)NCC(=O)OCC(C)(C)C)[C@@H](O)[C@@]1(C)O (mixture of isomers)	> 100	0.13	0.6
COc1nc(N)nc2c1ncn2[C@@H]1O[C@H](COP(=O)(N[C@@H](C)C(=O)OC2CCCCC2)N[C@@H](C)C(=O)OC2CCCC2)[C@@H](O)[C@@]1(C)O (mixture of isomers)	> 100	0.04	0.16
CC[C@H](C)[C@H](NP(=O)(N[C@H](C(=O)OCC(C)(C)C)[C@@H](C)CC)OC[C@H]1O[C@@H](n2cnc3c(OC)nc(N)nc32)[C@](C)(O)[C@@H]1O)C(=O)OCC(C)(C)C (mixture of isomers)	15	2.9	6.3
COc1nc(N)nc2c1ncn2[C@@H]1O[C@H](COP(=O)(N[C@@H](C)C(=O)OCC(C)(C)C)N2CCCC2)[C@@H](O)[C@@]1(C)O (mixture of isomers)	> 100	0.87	4
CCOc1nc(N)nc2c1ncn2[C@@H]1O[C@H](COP(=O)(N[C@@H](C)C(=O)OCC(C)(C)C)N[C@@H](C)C(=O)OCC(C)(C)C)[C@@H](O)[C@@]1(C)O (mixture of isomers)	72	0.04	0.11
COc1nc(N)nc2c1ncn2[C@@H]1O[C@H](COP(=O)(N[C@@H](CC(C)C)C(=O)OCC(C)(C)C)N[C@@H](CC(C)C)C(=O)OCC(C)(C)C)[C@@H](O)[C@@]1(C)O (mixture of isomers)	27	0.47	2.4
COC(=O)[C@H](C)NP(=O)(N[C@@H](C)C(=O)OC)OC[C@H]1O[C@@H](n2cnc3c(OC)nc(N)nc32)[C@](C)(O)[C@@H]1O (mixture of isomers)	> 100	5.9	> 10
COc1nc(N)nc2c1ncn2[C@@H]1O[C@H](COP(=O)(N2CCC[C@H]2C(=O)OCC(C)(C)C)N2CCC[C@H]2C(=O)OCC(C)(C)C)[C@@H](O)[C@@]1(C)O (mixture of isomers)	56	0.81	2
COc1nc(N)nc2c1ncn2[C@@H]1O[C@H](COP(=O)(N[C@@H](C)C(=O)OCc2ccccc2)N[C@@H](C)C(=O)OCc2ccccc2)[C@@H](O)[C@@]1(C)O (mixture of isomers)	> 100	0.49	1.6
COc1nc(N)nc2c1ncn2[C@@H]1O[C@H](COP(=O)(NCC(=O)OCc2ccccc2)NCC(=O)OCc2ccccc2)[C@@H](O)[C@@]1(C)O (mixture of isomers)	> 100	0.6	1.8
COc1nc(N)nc2c1ncn2[C@@H]1O[C@H](COP(=O)(N[C@@H](CC(C)C)C(=O)OC2CCCCC2)N[C@@H](CC(C)C)C(=O)OC2CCCCC2)[C@@H](O)[C@@]1(C)O (mixture of isomers)	20	0.45	2
CCCCCNP(=O)(N[C@@H](C)C(=O)OCC(C)(C)C)OC[C@H]1O[C@@H](n2cnc3c(OC)nc(N)nc32)[C@](C)(O)[C@@H]1O (mixture of isomers)	> 100	0.11	0.52
COc1nc(N)nc2c1ncn2[C@@H]1O[C@H](COP(=O)(N[C@H](C(=O)OC2CCCCC2)c2ccccc2)N[C@H](C(=O)OC2CCCCC2)c2ccccc2)[C@@H](O)[C@@]1(C)O (mixture of isomers)	18	0.32	1.8
COc1nc(N)nc2c1ncn2[C@@H]1O[C@H](COP(=O)(NC2CC2)N[C@@H](C)C(=O)OCC(C)(C)C)[C@@H](O)[C@@]1(C)O (mixture of isomers)	> 100	0.87	4.7
COC(=O)[C@H](Cc1ccc(OC(C)(C)C)cc1)NP(=O)(N[C@@H](Cc1ccc(OC(C)(C)C)cc1)C(=O)OC)OC[C@H]1O[C@@H](n2cnc3c(OC)nc(N)nc32)[C@](C)(O)[C@@H]1O (mixture of isomers)	89	0.11	0.5
COc1nc(N)nc2c1ncn2[C@@H]1O[C@H](COP(=O)(N[C@@H](CCSC)C(=O)OCC(C)(C)C)N[C@@H](CCSC)C(=O)OCC(C)(C)C)[C@@H](O)[C@@]1(C)O (mixture of isomers)	> 100	2.22	5
CCN(CC)P(=O)(N[C@@H](C)C(=O)OCC(C)(C)C)OC[C@H]1O[C@@H](n2cnc3c(OC)nc(N)nc32)[C@](C)(O)[C@@H]1O (mixture of isomers)	> 100	3.7	> 10
COc1nc(N)nc2c1ncn2[C@@H]1O[C@H](COP(=O)(NCCC(=O)OCc2ccccc2)NCCC(=O)OCc2ccccc2)[C@@H](O)[C@@]1(C)O (mixture of isomers)	> 100	3.8	> 10
COc1nc(N)nc2c1ncn2[C@@H]1O[C@H](COP(=O)(N[C@@H](C)C(=O)OCc2ccc(F)cc2F)N[C@@H](C)C(=O)OCc2ccc(F)cc2F)[C@@H](O)[C@@]1(C)O (mixture of isomers)	54	0.26	1.07
COc1nc(N)nc2c1ncn2[C@@H]1O[C@H](COP(=O)(N[C@@H](CCSC)C(=O)OC2CCCCC2)N[C@@H](CCSC)C(=O)OC2CCCCC2)[C@@H](O)[C@@]1(C)O (mixture of isomers)	51	0.6	2.6
CCCCNP(=O)(N[C@@H](C)C(=O)OCc1ccccc1)OC[C@H]1O[C@@H](n2cnc3c(OC)nc(N)nc32)[C@](C)(O)[C@@H]1O (mixture of isomers)	> 100	0.44	1.68
CC[C@H](C)[C@H](NP(=O)(N[C@H](C(=O)OCc1ccccc1)[C@@H](C)CC)OC[C@H]1O[C@@H](n2cnc3c(OC)nc(N)nc32)[C@](C)(O)[C@@H]1O)C(=O)OCc1ccccc1 (mixture of isomers)	24	0.4	1.56
